The text below walks through data of ChEMBL document CHEMBL1124934, “Synthesis and structure-activity relationships of dynorphin A-(1-8) amide analogues” (J Med Chem, 1990).

The term IC50 denotes the concentration that gives 50% inhibition. A higher IC50 goes with lower potency. One may read the ED50 as the dose at which the effect has come halfway, by size or by number of responders. A low value points to greater potency. The term Ki denotes a dissociation constant, usually derived from enzyme kinetics or from competition with a known ligand.

Assay [1] has as its target Delta-type opioid receptor (Mus musculus, UniProt P32300). Nature of the assay: Evaluated for inhibitory activity against Opioid receptor delta 1 of mouse vas deferens (MVD). The class given is tissue-based.
Assay [2] deals with Mus musculus. Put plainly: Evaluated for analgesic effect using mouse tail-pinch test after intravenous administration; 2.08-7.27. The class given is functional. Summed up: (§1)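 Mice, intravenous dosing, tail-pinch analgesia test. Four doses per compound, each dose tested on at least eight animals, giving ED50 in mg/kg.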
In assay [3] the target is T1, Mu-type opioid receptor (Cavia porcellus, UniProt P97266). Put plainly: Binding affinities against Opioid receptor mu 1 of guinea pig brain membrane using [3H]DAGO as the radioligand using competition binding assays. In short, it runs like this:
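μ-site competition binding on crude P2 membranes from male Hartley guinea pig brain (1 g original wet weight/20 mL, 50 mM Tris-HCl pH 7.6) with 5 nM [3H]DAGO and varied competitor, 60 min at 25 °C. GF/B filtration (1% polyethylenimine presoaked), six ice-cold buffer rinses, scintillation counting. Nonspecific binding with 10 μM levallorphan. Mean of five or six determinations ± SEM.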

The target of assay [4] is T1, Mu-type opioid receptor. Nature of the assay: Evaluated for inhibitory activity against Opioid receptor mu 1 of guinea pig ileum (GPI). The class given is tissue-based.
In assay [5] the test system is Mus musculus. Put plainly: Evaluated for analgesic effect using mouse tail-pinch test after intravenous administration; 1.27-3.29. Type of assay: functional. Summed up:
as §1

Assay [6] concerns Mus musculus. Nature of the assay: Evaluated for analgesic effect using mouse tail-pinch test after intravenous administration; 1.97-5.67. The class given is functional. In short, it runs like this: as §1
Assay [7] relates to Mus musculus. Nature of the assay: Evaluated for analgesic effect using mouse tail-pinch test after intravenous administration. The class given is functional. Summed up:
as §1

Assay [8] concerns Mus musculus. Nature of the assay: Evaluated for analgesic effect using mouse tail-pinch test after intravenous administration; 0.25-2.26. Type of assay: functional. In short, it runs like this:
as §1

For assay [9], the system named is Mus musculus. Put plainly: Evaluated for analgesic effect using mouse tail-pinch test after intravenous administration; 0.35-1.71. Type of assay: functional. In short, it runs like this:
as §1

The test system of assay [10] is Mus musculus. Nature of the assay: Evaluated for analgesic effect using mouse tail-pinch test after intravenous administration; 2.21-9.32. Type of assay: functional. In short, it runs like this: as §1
Assay [11] has as its system Mus musculus. Nature of the assay: Evaluated for analgesic effect using mouse tail-pinch test after intravenous administration; 0.11-0.52. The class given is functional. Summed up: as §1
In assay [12] the test system is Mus musculus. Put plainly: Evaluated for analgesic effect using mouse tail-pinch test after intravenous administration; 9.61-14.34. Type of assay: functional. Summed up:
as §1

The subject of assay [13] is Mus musculus. Nature of the assay: Evaluated for analgesic effect using mouse tail-pinch test after intravenous administration; 0.64-2.34. Type of assay: functional. Summed up:
as §1

For assay [14], the species on record is Mus musculus. Put plainly: animal or person. Conditions: iv.

The structures appear in SMILES notation. Square brackets hold non-standard residues; d marks the D form. Peptide text beside a SMILES is read from it. Phe(4-NO2) = N[C@@H](Cc1ccc([N+](=O)[O-])cc1)C(=O)O; NMeY = CN[C@@H](Cc1ccc(O)cc1)C(=O)O; Sar = CNCC(=O)O

T1 sequence (P97266 whole entry): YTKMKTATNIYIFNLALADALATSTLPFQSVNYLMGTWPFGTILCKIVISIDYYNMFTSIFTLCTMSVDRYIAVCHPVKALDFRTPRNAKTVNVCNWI
Delta-type opioid receptor, sequence (P32300 whole entry): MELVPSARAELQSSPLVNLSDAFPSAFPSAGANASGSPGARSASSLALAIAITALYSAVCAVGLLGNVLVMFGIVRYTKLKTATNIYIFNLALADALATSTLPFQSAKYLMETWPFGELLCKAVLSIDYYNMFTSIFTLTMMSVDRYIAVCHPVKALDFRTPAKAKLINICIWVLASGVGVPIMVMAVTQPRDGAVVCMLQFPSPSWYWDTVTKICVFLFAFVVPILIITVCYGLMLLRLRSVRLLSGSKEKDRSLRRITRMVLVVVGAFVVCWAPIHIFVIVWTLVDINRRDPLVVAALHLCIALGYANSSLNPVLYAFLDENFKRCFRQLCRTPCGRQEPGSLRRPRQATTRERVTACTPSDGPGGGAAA

As to `CN[C@@H](Cc1ccc(O)cc1)C(=O)NCC(=O)NCC(=O)N[C@H](Cc1ccccc1)C(=O)N[C@@H](CC(C)C)C(=O)N[C@@H](CCCNC(=N)N)C(=O)N[C@@H](CCCNC(=N)N)C(=O)N[C@@H](CC(C)C)C(N)=O`, the midpoint of inhibition in assay [1], the IC50, lay at 5.2 nM. This compound also displayed an ED50 in the assay with Mus musculus [2] of 3.89 mg/kg. In addition, the Ki at Mu-type opioid receptor [3] was 2.81 nM. For `CN[C@@H](Cc1ccc(O)cc1)C(=O)NCC(=O)NCC(=O)N[C@@H](Cc1ccccc1)C(=O)N[C@@H](CC(C)C)C(=O)N[C@@H](CCCNC(=N)N)C(=O)N(C)[C@@H](CCCNC(=N)N)C(=O)N[C@H](CC(C)C)C(N)=O`, the concentration for half-maximal inhibition (IC50) against Mu-type opioid receptor [4] was found to be 0.5 nM; in assay [1], 4.8 nM. This compound also came in with a Ki on Mu-type opioid receptor [3] of 3.34 nM.

Consider `CN[C@@H](Cc1ccc(O)cc1)C(=O)NCC(=O)NCC(=O)N[C@H](Cc1ccccc1)C(=O)N[C@@H](CC(C)C)C(=O)N[C@@H](CCCN=C(N)N)C(=O)N(C)[C@@H](CCCN=C(N)N)C(=O)N[C@@H](CC(C)C)C(N)=O`, for which it took a dose of 2.04 mg/kg to reach the 50% effect level in the assay with Mus musculus [5] (ED50).

In the assay on Mus musculus [6], `CCNC(=O)[C@H](CC(C)C)NC(=O)[C@H](CCCN=C(N)N)NC(=O)[C@H](CCCN=C(N)N)NC(=O)[C@H](CC(C)C)NC(=O)[C@@H](Cc1ccccc1)NC(=O)CNC(=O)CNC(=O)[C@H](Cc1ccc(O)cc1)NC` gave an ED50 of 3.34 mg/kg. Take `CN[C@@H](Cc1ccc(O)cc1)C(=O)NCC(=O)NCC(=O)N[C@H](Cc1ccccc1)C(=O)N[C@H](CC(C)C)C(=O)N[C@@H](CCCNC(=N)N)C(=O)N[C@@H](CCCNC(=N)N)C(=O)N[C@@H](CC(C)C)C(N)=O`: the IC50 is 82 nM on Mu-type opioid receptor [4] and over 1740 nM in assay [1]. This compound also came in with a median effective dose (ED50) with Mus musculus [7] of over 6 mg/kg.

With `CN[C@@H](Cc1ccc(O)cc1)C(=O)NCC(=O)NCC(=O)N[C@H](Cc1ccccc1)C(=O)N[C@H](C)C(=O)N[C@@H](CCCN=C(N)N)C(=O)N[C@@H](CCCN=C(N)N)C(=O)N[C@@H](CC(C)C)C(N)=O`, in the assay on Mus musculus [7], the ED50 is over 20 mg/kg. As for `CN[C@@H](Cc1ccc(O)cc1)C(=O)NCC(=O)NCC(=O)N[C@@H](Cc1ccccc1)C(=O)N[C@@H](CC(C)C)C(=O)N[C@@H](CCCCN=C(N)N)C(=O)N[C@@H](CCCN=C(N)N)C(=O)N[C@H](CC(C)C)C(N)=O`, in the assay on Mus musculus [7], the median effective dose (ED50) was over 8 mg/kg.

In the case of `CCNC(=O)[C@@H](CC(C)C)NC(=O)[C@H](CCCNC(=N)N)N(C)C(=O)[C@H](CCCNC(=N)N)NC(=O)[C@H](CC(C)C)NC(=O)[C@H](Cc1ccccc1)NC(=O)CNC(=O)CNC(=O)[C@H](Cc1ccc(O)cc1)NC`, the half-inhibitory concentration (IC50) at Mu-type opioid receptor [4] stood at 0.3 nM; in [1], 7.4 nM. At Mu-type opioid receptor [3], this compound displayed a Ki of 4.51 nM.

In turn, `CCNC(=O)[C@@H](CC(C)C)NC(=O)[C@H](CCCN=C(N)N)N(C)C(=O)[C@H](CCCN=C(N)N)NC(=O)[C@H](CC(C)C)NC(=O)[C@H](Cc1ccccc1)NC(=O)CNC(=O)CNC(=O)[C@H](Cc1ccc(O)cc1)NC` showed an ED50 in the assay on Mus musculus [8] of 0.75 mg/kg. Turning to `CCCCCCNC(=O)[C@H](CC(C)C)NC(=O)[C@H](CCCN=C(N)N)NC(=O)[C@H](CCCN=C(N)N)NC(=O)[C@H](CC(C)C)NC(=O)[C@@H](Cc1ccccc1)NC(=O)CNC(=O)CNC(=O)[C@H](Cc1ccc(O)cc1)NC`, in the assay on Mus musculus [7], the 50% effective dose (ED50) is over 7 mg/kg. In the assay on Mus musculus [9], `CCNC(=O)[C@@H](CC(C)C)NC(=O)[C@H](CCCN=C(N)N)N(C)C(=O)[C@H](CCCN=C(N)N)NC(=O)[C@H](CC(C)C)NC(=O)[C@H](Cc1ccc([N+](=O)[O-])cc1)NC(=O)CNC(=O)CNC(=O)[C@H](Cc1ccc(O)cc1)NC` came in with an ED50 of 0.77 mg/kg.

`CN[C@@H](Cc1ccc(O)cc1)C(=O)NCC(=O)NCC(=O)N[C@@H](Cc1ccccc1)C(=O)N[C@@H](CC(C)C)C(=O)N(C)[C@@H](CCCN=C(N)N)C(=O)N[C@@H](CCCN=C(N)N)C(=O)N[C@H](CC(C)C)C(N)=O` came in with an ED50 in the assay with Mus musculus [10] of 4.54 mg/kg. `CCNC(=O)[C@@H](CC(C)C)NC(=O)[C@H](CCCN=C(N)N)N(C)C(=O)[C@H](CCCN=C(N)N)NC(=O)[C@@H]1CSSC[C@@H](NC(=O)[C@@H](N)Cc2ccc(O)cc2)C(=O)NCC(=O)N[C@@H](Cc2ccccc2)C(=O)N1` [listing 1 of 2 here]: the IC50 on Mu-type opioid receptor [4] was determined as 0.007 nM; in [1] it was 0.13 nM. In addition, on Mu-type opioid receptor [3], the inhibition constant Ki worked out at 0.85 nM. `CCNC(=O)[C@@H](CC(C)C)NC(=O)[C@H](CCCN=C(N)N)N(C)C(=O)[C@H](CCCN=C(N)N)NC(=O)[C@@H]1CSSC[C@@H](NC(=O)[C@@H](N)Cc2ccc(O)cc2)C(=O)NCC(=O)N[C@@H](Cc2ccccc2)C(=O)N1` [listing 2 of 2 here] had a median effective dose (ED50) in the assay with Mus musculus [11] of 0.22 mg/kg. Consider `CC(C)C[C@H](NC(=O)[C@H](CCCN=C(N)N)NC(=O)[C@H](CCCN=C(N)N)NC(=O)[C@H](CC(C)C)NC(=O)[C@H](Cc1ccccc1)NC(=O)CNC(=O)[C@H](C)NC(=O)[C@@H](N)Cc1ccc(O)cc1)C(N)=O` (H-YAGFLRRL-NH2), for which the concentration for half-maximal inhibition (IC50) is 6.9 nM on Mu-type opioid receptor [4] and 9.1 nM in assay [1]. Besides, it took a dose of 11.7 mg/kg to reach the 50% effect level in the assay on Mus musculus [12] (ED50). For `CC(C)C[C@H](NC(=O)[C@H](CCCN=C(N)N)NC(=O)[C@H](CCCN=C(N)N)NC(=O)[C@H](CC(C)C)NC(=O)[C@H](Cc1ccccc1)NC(=O)CNC(=O)CN(C)C(=O)[C@@H](N)Cc1ccc(O)cc1)C(N)=O` (H-Y[Sar]GFLRRL-NH2), the 50% effective dose (ED50) with Mus musculus [7] is over 10 mg/kg. `CN[C@@H](Cc1ccc(O)cc1)C(=O)N[C@@H](C)C(=O)NCC(=O)N[C@@H](Cc1ccccc1)C(=O)N[C@@H](CC(C)C)C(=O)N[C@@H](CCCN=C(N)N)C(=O)N[C@@H](CCCN=C(N)N)C(=O)N[C@@H](CC(C)C)C(N)=O` (H-[NMeY]AGFLRRL-NH2) gave an ED50 in the assay with Mus musculus [7] of over 5 mg/kg. For `CN[C@@H](Cc1ccc(O)cc1)C(=O)N[C@@H](C)C(=O)NCC(=O)N[C@@H](Cc1ccccc1)C(=O)N[C@@H](CC(C)C)C(=O)N[C@@H](CCCNC(=N)N)C(=O)N[C@@H](CCCNC(=N)N)C(=O)N[C@@H](CC(C)C)C(N)=O` (H-[NMeY]AGFLRRL-NH2), the 50% inhibitory concentration (IC50) worked out at 13.9 nM at Mu-type opioid receptor [4] and 25.7 nM in [1]. In addition, at Mu-type opioid receptor [3], the Ki worked out at 1.25 nM.

In the case of `CN[C@@H](Cc1ccc(O)cc1)C(=O)NCC(=O)NCC(=O)N[C@@H](Cc1ccc([N+](=O)[O-])cc1)C(=O)N[C@@H](CC(C)C)C(=O)N[C@@H](CCCN=C(N)N)C(=O)N[C@@H](CCCN=C(N)N)C(=O)N[C@@H](CC(C)C)C(N)=O` (H-[NMeY]GG[Phe(4-NO2)]LRRL-NH2), the results for the IC50 (against Mu-type opioid receptor [4]; in assay [1]) were 1.3 nM and 3.8 nM, respectively. For the same compound, the ED50 in the assay on Mus musculus [13] was found to be 1.23 mg/kg. On Mu-type opioid receptor [3], the inhibition constant Ki came out at 1.01 nM. Regarding `CN1CC[C@]23c4c5ccc(O)c4O[C@H]2[C@@H](O)C=C[C@H]3[C@H]1C5` [MORPHINE], in the assay filed under Mus musculus [14], the ED50 came out at 1.85 mg/kg.
